According to ChEMBL document CHEMBL1133803, “Design and synthesis of irreversible depsipeptidyl human rhinovirus 3C protease inhibitors” (Bioorg Med Chem Lett, 2001):

Experiments:
Human rhinovirus sp. = assay: Enzyme inhibition against Human Rhinovirus 3C protease was determined; type: functional
HeLa [1] = assay: Cytotoxicity against uninfected H1HeLa cells; type: functional; settings: Homo sapiens
HeLa [2] = assay: Anti viral activity against human rhinovirus (HRV) in H1HeLa cells; type: functional, cell-based
[3] = Metabolism after 30 min of incubation with human liver microsomes in the presence of cofactor […] (2.0 mM) at a concentration of 25 uM; type: ADME; settings: read-out: Metabolism
[4] = Metabolism after 30 min of incubation with human liver microsomes in the absence of cofactor […] (2.0 mM) at a concentration of 25 uM; type: ADME; settings: read-out: Metabolism
Summary of the method: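 Compound incubated for 30 min with human liver microsomes (1.0 mg/mL), with or without NADPH. An aliquot was precipitated with acetonitrile, then analysed by reverse-phase HPLC at rt using a gradient of CH3CN/CH3OH/0.01% TFA (pH 3.5 adjusted with NEt3), from 5:20:75 to 60:20:20 over 20 min, held 10 min, 1.0 mL/min. Result expressed as % metabolism.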

SMILES | EC50 (HeLa [2]) | metabolised at 0.5 h, 25 µM [3] | metabolised at 0.5 h, 25 µM [4] | K obs / 1 (Human rhinovirus sp.) | CC50 (HeLa [1])
CCOC(=O)/C=C/[C@H](CCC(N)=O)NC(=O)[C@@H](CC(=O)[C@@H](NC(=O)c1cc(C)on1)C(C)C)Cc1ccc(F)cc1 | 100 nM |  |  | 240000 M⁻¹ s⁻¹ | > 100000 nM
CCOC(=O)/C=C/[C@H](CCC(N)=O)NC(=O)[C@H](Cc1ccc(F)cc1)NC(=O)[C@@H](NC(=O)SC1CCCC1)C(C)C | 190 nM |  |  | 59900 M⁻¹ s⁻¹ | > 100000 nM
CCOC(=O)/C=C/[C@H](C[C@@H]1CCNC1=O)NC(=O)[C@H](Cc1ccc(F)cc1)NC(=O)[C@@H](NC(=O)c1cc(C)on1)C(C)C | 10 nM | 22% | 7% | 1500000 M⁻¹ s⁻¹ | > 100000 nM
CCOC(=O)/C=C/[C@H](CCC(N)=O)NC(=O)[C@@H](CC(=O)[C@@H](NC(=O)SC1CCCC1)C(C)C)Cc1ccc(F)cc1 | 20 nM |  |  | 293000 M⁻¹ s⁻¹ | > 100000 nM
CCOC(=O)/C=C/[C@H](CCC(N)=O)NC(=O)[C@H](Cc1ccc(F)cc1)OC(=O)[C@@H](NC(=O)c1cc(C)on1)C(C)C | 100 nM |  |  | 68400 M⁻¹ s⁻¹ | > 10000 nM
CCOC(=O)/C=C/[C@H](C[C@@H]1CCNC1=O)NC(=O)[C@@H](CC(=O)[C@@H](NC(=O)c1cc(C)on1)C(C)C)Cc1ccc(F)cc1 [RUPINTRIVIR] | 5 nM | 50% | 27% | 1090000 M⁻¹ s⁻¹ | > 100000 nM

Continued by falling EC50 (HeLa [2]), values first:

EC50 (HeLa [2]) | metabolised at 0.5 h, 25 µM [3] | metabolised at 0.5 h, 25 µM [4] | SMILES | K obs / 1 (Human rhinovirus sp.) | CC50 (HeLa [1])
1000 nM |  |  | CCOC(=O)/C=C/[C@H](CCC(N)=O)NC(=O)[C@H](Cc1ccc(F)cc1)OC(=O)[C@@H](NC(=O)SC1CCCC1)C(C)C | 99800 M⁻¹ s⁻¹ | > 10000 nM
420 nM |  |  | CCOC(=O)/C=C/[C@H](CCC(N)=O)NC(=O)[C@H](Cc1ccc(F)cc1)NC(=O)[C@@H](NC(=O)c1cc(C)on1)C(C)C | 248000 M⁻¹ s⁻¹ | > 100000 nM
7 nM | 67% | 44% | CCOC(=O)/C=C/[C@H](C[C@@H]1CCNC1=O)NC(=O)[C@H](Cc1ccc(F)cc1)OC(=O)[C@@H](NC(=O)c1cc(C)on1)C(C)C | 270000 M⁻¹ s⁻¹ | > 100000 nM
